From ChEMBL document CHEMBL5108074 (J Med Chem, 2022)
In brackets after ≈: the same amount, converted by molar mass.

Assays:
[1] = target: T1, Plasma kallikrein (Homo sapiens, UniProt P03952); test: Inhibition of human plasma kallikrein using H-D-Pro-Phe-Arg-AFC as flurogenic substrate at 1000 nM preincubated for 5 mins followed by substrate addition by fluorometer analysis relative to control; format: cell-free
How it was run: (§1)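 Crude library compounds (unpurified, dissolved in DMSO) were screened twice, once at each of the single concentrations. Human plasma kallikrein was preincubated with compound for 5 min, then H-D-Pro-Phe-Arg-AFC was added. Activity was followed as the kinetic rate of fluorogenic substrate cleavage, and percent inhibition was calculated relative to control.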

[2] = target: T1, Plasma kallikrein; test: Inhibition of human plasma kallikrein using H-D-Pro-Phe-Arg-AFC as flurogenic substrate preincubated for 5 mins followed by substrate addition by fluorometer analysis; format: cell-free
[3] = target: T1, Plasma kallikrein; test: Inhibition of human plasma kallikrein using H-D-Pro-Phe-Arg-AFC as flurogenic substrate at 100 nM preincubated for 5 mins followed by substrate addition by fluorometer analysis relative to control; format: cell-free; how it was run: as §1
[4] = Kinetic solubility of the compound in 0.1N HCl
[5] = Kinetic solubility of the compound in aqueous assay buffer at pH 7.7
[6] = Metabolic stability in human liver microsomes assessed as intrinsic clearance per mg of protein measured upto 60 mins in presence of NADPH regenerating system by LC-MS/MS analysis; format: ADME, Microsome; conditions: microsomes, 1 h

T1 sequence (P03952 20-390 limits assumed): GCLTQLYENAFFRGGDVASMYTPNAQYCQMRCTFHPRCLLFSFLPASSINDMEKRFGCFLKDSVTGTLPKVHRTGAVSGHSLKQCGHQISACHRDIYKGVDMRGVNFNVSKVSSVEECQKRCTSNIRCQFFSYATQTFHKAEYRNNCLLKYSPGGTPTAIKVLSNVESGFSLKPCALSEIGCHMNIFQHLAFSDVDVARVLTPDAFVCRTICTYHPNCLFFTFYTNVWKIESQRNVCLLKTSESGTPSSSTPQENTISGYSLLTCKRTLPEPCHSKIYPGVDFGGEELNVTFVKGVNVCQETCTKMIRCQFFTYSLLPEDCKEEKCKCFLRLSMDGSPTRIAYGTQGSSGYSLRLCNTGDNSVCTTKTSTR
T1 sequence (P03952 391-638 limits assumed): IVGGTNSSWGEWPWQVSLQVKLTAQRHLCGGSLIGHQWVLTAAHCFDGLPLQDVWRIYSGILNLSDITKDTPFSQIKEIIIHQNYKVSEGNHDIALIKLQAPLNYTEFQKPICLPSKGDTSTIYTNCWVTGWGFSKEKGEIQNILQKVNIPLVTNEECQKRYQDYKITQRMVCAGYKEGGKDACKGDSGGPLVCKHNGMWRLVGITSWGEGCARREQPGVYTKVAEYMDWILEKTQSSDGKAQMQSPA

O=C(NCc1c(Cl)cccc1Cl)c1cnn(Cc2ccc(Cn3ccccc3=O)cc2)c1
inhibition [1]: 94% | IC50 [2]: 0.04 µM | inhibition [3]: 56%

Cc1cc(C(=O)NCc2ccc(CN)cc2)c(C)n1Cc1cccs1
IC50 [2]: 2.7 µM

Cc1cc(C(=O)NCc2ccc(CN)cc2)c(C)n1CCCCc1ccccc1
IC50 [2]: 0.92 µM

O=C(NCc1c(F)cccc1Cl)c1cnn(Cc2ccc(Cn3ccccc3=O)cc2)c1
inhibition [1]: 92% | IC50 [2]: 0.031 µM | inhibition [3]: 61%

Cc1cc(C(=O)NCc2ccc(CN)cc2)c(C)n1CCCc1ccccc1
IC50 [2]: 4.8 µM

COCc1nn(Cc2ccc(Cn3ccccc3=O)cc2)cc1C(=O)NCc1sccc1Cl
IC50 [2]: 0.21 µM

O=C(NCc1c(F)cccc1C(F)(F)F)c1cnn(Cc2ccc(Cn3ccccc3=O)cc2)c1
inhibition [1]: 97% | IC50 [2]: 0.0078 µM | inhibition [3]: 83%

COCc1nn(Cc2ccc(Cn3ccccc3=O)cc2)cc1C(=O)NCc1cc(OC)ccc1F
solubility kinetic [4]: > 120 µg/mL | solubility kinetic [5]: > 120 µg/mL

Cc1cc(C(=O)NCc2ccc(CN)cc2)c(C)n1Cc1csc(Cc2ccccc2)n1
IC50 [2]: 2.7 µM

O=C(NCc1ccccc1Cl)c1cnn(Cc2ccc(Cn3ccccc3=O)cc2)c1
inhibition [1]: 67% | inhibition [3]: 12%

Cc1cc(C(=O)NCc2ccc(CN)cc2)c(C)n1Cc1coc(-c2ccccc2)n1
IC50 [2]: 0.48 µM

COCc1nn(Cc2ccc(Cn3ccccc3=O)cc2)cc1C(=O)NCc1nccc(Cl)c1F
IC50 [2]: 0.093 µM

COCc1nn(Cc2ccc(Cn3ccccc3=O)cc2)cc1C(=O)NCc1ncc(C)c(OC)c1C
IC50 [2]: 0.037 µM

Cc1cc(C(=O)NCc2ccc(CN)cc2)c(C)n1Cc1cc(-c2ccccc2)cs1
IC50 [2]: 0.57 µM

Cc1cc(C(=O)NCc2ccc(CN)cc2)c(C)n1Cc1ccc(-c2ccccc2)cc1
IC50 [2]: 5.6 µM

COCc1nn(Cc2ccc(Cn3ccccc3=O)cc2)cc1C(=O)NCc1cccc(O)c1F
solubility kinetic [4]: > 120 µg/mL | solubility kinetic [5]: > 120 µg/mL

O=C(NCc1cccc(Cl)c1)c1cnn(Cc2ccc(Cn3ccccc3=O)cc2)c1
inhibition [1]: 74% | inhibition [3]: 20%

Cc1cc(C(=O)NCc2ccc(CN)cc2)c(C)n1CCCCCc1ccccc1
IC50 [2]: 3.8 µM

COc1cccc(CNC(=O)c2cnn(Cc3ccc(Cn4ccccc4=O)cc3)c2)c1
inhibition [1]: 83% | IC50 [2]: 0.09 µM | inhibition [3]: 35%

COc1ccccc1CNC(=O)c1cnn(Cc2ccc(Cn3ccccc3=O)cc2)c1
inhibition [1]: 63% | inhibition [3]: 11%

O=C(NCc1ccc(Cl)cc1)c1cnn(Cc2ccc(Cn3ccccc3=O)cc2)c1
inhibition [1]: 60% | inhibition [3]: 13%

NCc1ccc(CNC(=O)c2cnn(Cc3csc(-c4ccccc4)n3)c2)cc1
IC50 [2]: 0.85 µM

Cc1cnn(Cc2ccc(Cn3cc(C(=O)NCc4ccc5c(N)nccc5c4)cn3)cc2)c1
microsomal intrinsic clearance [6]: 181 µL/min

CCOc1ccnc(CNC(=O)c2cn(Cc3ccc(Cn4ccccc4=O)cc3)nc2COC)c1F
microsomal intrinsic clearance [6]: 69 µL/min | IC50 [2]: 0.0079 µM

COCc1nn(Cc2ccc(Cn3ccccc3=O)cc2)cc1C(=O)NCc1cc(C)[nH]n1
IC50 [2]: 0.22 µM

COc1ccc(F)c(CNC(=O)c2cnn(Cc3ccc(Cn4ccccc4=O)cc3)c2)c1F
microsomal intrinsic clearance [6]: 36 µL/min | IC50 [2]: 0.003 µM

O=C(NCc1ccccc1F)c1cnn(Cc2ccc(Cn3ccccc3=O)cc2)c1
inhibition [1]: 59% | inhibition [3]: 13%

COc1ccnc(CNC(=O)c2cn(Cc3ccc(Cn4ccccc4=O)cc3)nc2C2CC2)c1F
microsomal intrinsic clearance [6]: 49 µL/min | IC50 [2]: 0.0044 µM

COCc1nn(Cc2ccc(Cn3ccccc3=O)cc2)cc1C(=O)NCc1c(Cl)ccc(OC)c1F
microsomal intrinsic clearance [6]: 120 µL/min | solubility kinetic [4]: > 120 µg/mL | solubility kinetic [5]: > 120 µg/mL

Cc1cc(C(=O)NCc2ccc(C(=N)N)cc2)c(C)n1Cc1ccccc1
IC50 [2]: 0.0055 µM

COCc1nn(Cc2ccc(Cn3ccccc3=O)cc2)cc1C(=O)NCc1cc[nH]n1
IC50 [2]: 0.57 µM

O=C(NCc1ccccc1)c1cnn(Cc2ccc(Cn3ccccc3=O)cc2)c1
inhibition [1]: 29% | inhibition [3]: 0%

Cc1cc(C(=O)NCc2ccc(CN)cc2)c(C)n1Cc1cccc(-c2cccnc2)n1
IC50 [2]: 0.58 µM

COCc1nn(Cc2ccc(Cn3ccccc3=O)cc2)cc1C(=O)NCc1ncc(F)cc1F
IC50 [2]: 2.22 µM

Cc1ccccc1CNC(=O)c1cnn(Cc2ccc(Cn3ccccc3=O)cc2)c1
inhibition [1]: 62% | inhibition [3]: 12%

COCc1nn(Cc2ccc(Cn3ccccc3=O)cc2)cc1C(=O)NCc1cnccc1C(F)(F)F
IC50 [2]: 0.46 µM

Cc1cccc(CNC(=O)c2cnn(Cc3ccc(Cn4ccccc4=O)cc3)c2)c1
inhibition [1]: 57% | inhibition [3]: 11%

COCc1nn(Cc2ccc(Cn3ccccc3=O)cc2)cc1C(=O)NCc1nc(OC)ccc1F
IC50 [2]: 0.9 µM

COc1cccc(CNC(=O)c2cn(Cc3ccc(Cn4ccccc4=O)cc3)nc2N(C)C)c1F
solubility kinetic [4]: > 120 µg/mL | solubility kinetic [5]: > 120 µg/mL

COc1ccnc(CNC(=O)c2cnn(Cc3ccc(Cn4ccccc4=O)cc3)c2)c1F
microsomal intrinsic clearance [6]: 2 µL/min | IC50 [2]: 0.0051 µM

COCc1nn(Cc2ccc(Cn3ccccc3=O)cc2)cc1C(=O)NCc1nccc(C)c1Cl
IC50 [2]: 0.3 µM

Cc1ccc(CNC(=O)c2cnn(Cc3ccc(Cn4ccccc4=O)cc3)c2)cc1
inhibition [1]: 84% | IC50 [2]: 0.088 µM | inhibition [3]: 36%

COc1cccc(CNC(=O)c2cn(Cc3ccc(Cn4ccccc4=O)cc3)nc2C2CC2)c1F
microsomal intrinsic clearance [6]: 170 µL/min | solubility kinetic [4]: > 110 µg/mL | solubility kinetic [5]: 58 µg/mL (≈ 119 µM)

COCc1nn(Cc2ccc(Cn3ccccc3=O)cc2)cc1C(=O)NCc1ncc(Cl)cc1C#N
IC50 [2]: 0.25 µM

COCc1nn(Cc2ccc(Cn3ccccc3=O)cc2)cc1C(=O)NCc1nc(C)ccc1F
IC50 [2]: 0.9 µM

Cc1cc(C(=O)NCc2ccc(CN)cc2)c(C)n1Cc1ccccc1
IC50 [2]: 3.7 µM

COc1ccc(CNC(=O)c2cnn(Cc3ccc(Cn4ccccc4=O)cc3)c2)cc1
inhibition [1]: 72% | inhibition [3]: 17%

COCc1nn(Cc2ccc(Cn3ccccc3=O)cc2)cc1C(=O)NCc1ncc(Cl)cc1F
IC50 [2]: 0.16 µM

Cc1cc(C(=O)NCc2ccc(CN)cc2)c(C)n1Cc1cccc(-c2ccccc2)c1
IC50 [2]: 0.73 µM

COCc1nn(Cc2ccc(Cn3ccccc3=O)cc2)cc1C(=O)NCc1nccc(OC(C)C)c1F
IC50 [2]: 2.4 µM

Cc1cc(C(=O)NCc2ccc(CN)cc2)c(C)n1Cc1csc(-c2ccccc2)c1
IC50 [2]: 0.6 µM

Cc1cc(C(=O)NCc2ccc(CN)cc2)c(C)n1CCc1ccccc1
IC50 [2]: > 10 µM

Cc1cnn(Cc2ccc(Cn3c(C)cc(C(=O)NCc4ccc(CN)cc4)c3C)cc2)c1
IC50 [2]: 0.065 µM

COCc1nn(Cc2ccc(Cn3ccccc3=O)cc2)cc1C(=O)NCc1nccc(C)c1F
IC50 [2]: 0.14 µM

Cc1cc(C(=O)NCc2ccc(CN)cc2)c(C)n1Cc1csc(-c2ccccc2)n1
IC50 [2]: 0.072 µM

Cc1cccc(C)c1CNC(=O)c1cnn(Cc2ccc(Cn3ccccc3=O)cc2)c1
inhibition [1]: 89% | IC50 [2]: 0.068 µM | inhibition [3]: 53%

CCc1cccc(CNC(=O)c2cn(Cc3ccc(Cn4ccccc4=O)cc3)nc2COC)c1F
solubility kinetic [4]: 29 µg/mL (≈ 59.4 µM) | solubility kinetic [5]: > 120 µg/mL

N=C(N)c1ccc(CNC(=O)c2cnn(Cc3ccccc3)c2)cc1
IC50 [2]: 0.062 µM

Cc1cc(C(=O)NCc2ccc(CN)cc2)c(C)n1Cc1csc(-c2cccnc2)c1
IC50 [2]: 0.44 µM

O=C(NCc1c(F)cccc1F)c1cnn(Cc2ccc(Cn3ccccc3=O)cc2)c1
inhibition [1]: 88% | IC50 [2]: 0.062 µM | inhibition [3]: 47%
